Assay results reported in ChEMBL document CHEMBL4396897, “Potent 5-Cyano-6-phenyl-pyrimidin-Based Derivatives Targeting DCN1-UBE2M Interaction” (J Med Chem, 2019).
Activity calls are given as the source filed them. The rule behind the calls is not given here.

How the values were obtained:
[1] = test system: A549; test: Induction of apoptosis in human A549 cells assessed as early apoptotic cells at 2.5 uM after 48 hrs by Annexin V-FITC/propidium iodide staining based flow cytometry (reference value: 3.63%); format: functional
[2] = Aqueous solubility of compound in pH 7.4 PBS sonicated for 30 mins followed by 24 hrs incubation under shaking condition by UV-Vis spectroscopy; format: physicochemical; conditions: buffer, pH 7.4, 24 h
Procedure, shortened: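 Compound powder added to phosphate buffer (PBS, pH 7.4) until a suspension formed. Sonicated 30 min in a water bath, then shaken 24 h at room temperature to reach equilibrium. Centrifuged, supernatant filtered through a 0.45µm membrane, and filtrate measured by UV spectroscopy against a PBS control.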

[3] = test system: NCI-H1975; test: Induction of apoptosis in human NCI-NCI-H1975 cells assessed as early apoptotic cells at 5 uM after 48 hrs by Annexin V-FITC/propidium iodide staining based flow cytometry (reference value: 2.47%); format: functional
[4] = molecular target: T1, NEDD8-activating enzyme E1 catalytic subunit (Homo sapiens) (UniProt Q8TBC4); test: Inhibition of NEDD8-activating enzyme E1C (unknown origin) assessed as effect on NEDD8/UBE2M complex formation up to 100 uM pre-incubated for 10 mins followed by Mg-ATP addition after 60 mins by SDS-PAGE analysis
T1 sequence (whole entry): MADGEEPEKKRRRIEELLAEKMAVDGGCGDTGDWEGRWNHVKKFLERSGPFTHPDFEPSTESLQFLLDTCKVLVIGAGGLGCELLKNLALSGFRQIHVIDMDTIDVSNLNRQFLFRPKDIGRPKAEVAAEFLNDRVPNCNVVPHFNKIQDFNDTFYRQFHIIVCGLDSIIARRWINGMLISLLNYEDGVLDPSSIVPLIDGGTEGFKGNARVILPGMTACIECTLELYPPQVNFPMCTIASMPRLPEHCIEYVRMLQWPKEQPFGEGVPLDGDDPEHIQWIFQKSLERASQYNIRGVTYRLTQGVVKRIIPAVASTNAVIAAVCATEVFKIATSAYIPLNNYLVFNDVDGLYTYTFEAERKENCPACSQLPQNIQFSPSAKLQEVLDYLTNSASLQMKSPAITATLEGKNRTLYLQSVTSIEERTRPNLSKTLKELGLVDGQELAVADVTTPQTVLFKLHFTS
Procedure, shortened: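 Cell-free NEDD8~UBE2M formation: NEDD8 E1 mixed with NEDD8, UBE2M and compound (10 and 20µM reference inhibitor, or 1, 10 and 100µM test compound) in reaction buffer, 10 min at room temperature. Started with Mg-ATP, incubated 60 min at 37°C, then 1mM DTT and non-reducing loading buffer added. Resolved on 12% SDS-PAGE.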

[5] = test system: MCF7; test: Antiproliferative activity against human MCF7 after 72 hrs by MTT assay; format: functional, cell-based; conditions: MCF7, 72 h
Procedure, shortened: (§1)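 MTT viability assay: cells seeded at 2~5×10^3 per well, exposed to serial dilutions of compound for 72h, then MTT (5 mg/mL in PBS) added for 4h at 37°C. Formazan dissolved in DMSO and read at 490nm. IC50 reported as mean ± SD of three independent experiments.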

[6] = test system: PC-3; test: Antiproliferative activity against human PC3 after 72 hrs by MTT assay; format: functional, cell-based; conditions: PC-3, 72 h; procedure, shortened: as §1
[7] = test system: NCI-H1975; test: Induction of apoptosis in human NCI-NCI-H1975 cells assessed as necrotic cells at 2.5 uM after 48 hrs by Annexin V-FITC/propidium iodide staining based flow cytometry (reference value: 0.94%); format: functional
[8] = test system: A549; test: Induction of apoptosis in human A549 cells assessed as viable cells at 2.5 uM after 48 hrs by Annexin V-FITC/propidium iodide staining based flow cytometry (reference value: 92.9%); format: functional; conditions: A549, 48 h, read-out: Activity
[9] = test system: PC-9; test: Induction of apoptosis in human PC9 cells assessed as viable cells at 5 uM after 48 hrs by Annexin V-FITC/propidium iodide staining based flow cytometry (reference value: 95.7%); format: functional; conditions: PC-9, 48 h, read-out: Activity
Procedure, shortened: (§2)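 PC9 cells seeded in 6-well plates (1~2×10^6 cells/mL), incubated overnight, then exposed to 0, 2.5, 5 or 10µM compound for 48h. Harvested cells stained with Annexin-V-FITC/PI for 30 min and analysed by flow cytometry. Three individual experiments; means ± SD.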

[10] = molecular target: T2, DCN1-like protein 1 (Homo sapiens, UniProt Q96GG9); test: Binding affinity to N-terminal GST tagged recombinant human DCN1 (58 to 259 residues) expressed in Escherichia coli BL21(DE3) assessed as reduction in DCN1-FAM-labelled N-terminal acetylated UBE2M (1 to 21 residues) protein-protein interaction after 30 mins by HTRF assay
[11] = test system: PC-9; test: Induction of apoptosis in human PC9 cells assessed as viable cells at 2.5 uM after 48 hrs by Annexin V-FITC/propidium iodide staining based flow cytometry (reference value: 95.7%); format: functional; conditions: PC-9, 48 h, read-out: Activity; procedure, shortened: as §2
[12] = test system: PC-9; test: Induction of apoptosis in human PC9 cells assessed as necrotic cells at 10 uM after 48 hrs by Annexin V-FITC/propidium iodide staining based flow cytometry (reference value: 1.34%); format: functional; procedure, shortened: as §2
[13] = test system: PC-9; test: Induction of apoptosis in human PC9 cells assessed as necrotic cells at 5 uM after 48 hrs by Annexin V-FITC/propidium iodide staining based flow cytometry (reference value: 1.34%); format: functional; procedure, shortened: as §2
[14] = test system: NCI-H1975; test: Induction of apoptosis in human NCI-NCI-H1975 cells assessed as necrotic cells at 10 uM after 48 hrs by Annexin V-FITC/propidium iodide staining based flow cytometry (reference value: 0.94%); format: functional
[15] = test system: SMMC-7721; test: Antiproliferative activity against human SMMC7721 after 72 hrs by MTT assay; format: functional, cell-based; conditions: SMMC-7721, 72 h; procedure, shortened: as §1
[16] = test system: KYSE-70 cell line; test: Antiproliferative activity against human KYSE-70 after 72 hrs by MTT assay; format: functional, cell-based; conditions: KYSE-70, 72 h; procedure, shortened: as §1
[17] = test system: PC-9; test: Induction of apoptosis in human PC9 cells assessed as late apoptotic cells at 5 uM after 48 hrs by Annexin V-FITC/propidium iodide staining based flow cytometry (reference value: 1.57%); format: functional
[18] = test system: A549; test: Induction of apoptosis in human A549 cells assessed as viable cells at 10 uM after 48 hrs by Annexin V-FITC/propidium iodide staining based flow cytometry (reference value: 92.9%); format: functional; conditions: A549, 48 h, read-out: Activity
[19] = molecular target: T2, DCN1-like protein 1; test: Binding affinity to N-terminal His6-tagged recombinant human DCN1 expressed in Escherichia coli BL21-AI assessed as reduction in DCN1-FAM-labelled N-terminal acetylated UBE2M (1 to 12 residues) protein-protein interaction after 30 mins by fluorescence polarization competitive binding assay
[20] = test system: PC-9; test: Induction of apoptosis in human PC9 cells assessed as necrotic cells at 2.5 uM after 48 hrs by Annexin V-FITC/propidium iodide staining based flow cytometry (reference value: 1.34%); format: functional; procedure, shortened: as §2
[21] = test system: A549; test: Induction of apoptosis in human A549 cells assessed as necrotic cells at 2.5 uM after 48 hrs by Annexin V-FITC/propidium iodide staining based flow cytometry (reference value: 0.88%); format: functional
[22] = test system: A549; test: Induction of apoptosis in human A549 cells assessed as early apoptotic cells at 5 uM after 48 hrs by Annexin V-FITC/propidium iodide staining based flow cytometry (reference value: 3.63%); format: functional

T2 sequence (Q96GG9 whole entry, the tested form may be a part): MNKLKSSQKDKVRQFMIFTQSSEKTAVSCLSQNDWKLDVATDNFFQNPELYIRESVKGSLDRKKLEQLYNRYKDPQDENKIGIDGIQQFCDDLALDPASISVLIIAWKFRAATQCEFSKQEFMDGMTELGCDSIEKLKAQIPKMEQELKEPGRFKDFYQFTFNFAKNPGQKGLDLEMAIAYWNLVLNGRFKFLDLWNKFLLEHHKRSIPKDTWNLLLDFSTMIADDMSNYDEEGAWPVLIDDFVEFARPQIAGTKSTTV

solubility [2]: Soluble
inhibition [4]: inactive
IC50 [5]: 2200 nM
IC50 [6]: 1620 nM
IC50 [10]: 15.7 nM
Ki [10]: 13.7 nM
IC50 [15]: 2450 nM
IC50 [19]: 26.9 nM
Ki [19]: 20.8 nM
Structure (SMILES): C#CCSc1nc(Sc2nccs2)c(C#N)c(-c2ccc(C)cc2)n1
Activity [1]: 6.21%
Activity [3]: 28.4%
Activity [7]: 1.35%
viability at 2.5 µM [8]: 82.2%
viability at 5 µM [9]: 63.8%
viability at 2.5 µM [11]: 69.3%
Activity [12]: 17.4%
Activity [13]: 5.29%
Activity [14]: 2.74%
IC50 [16]: 4300 nM
Activity [17]: 22.7%
viability at 10 µM [18]: 15.7%
Activity [20]: 19.9%
Activity [21]: 1.22%
Activity [22]: 8.75%
